According to ChEMBL document CHEMBL1142666, “Novel [2',5'-bis-O-(tert-butyldimethylsilyl)-beta-D-ribofuranosyl]- 3'-spiro-5''-(4''-amino-1'',2''-oxathiole-2'',2" -dioxide) derivatives with anti-HIV-1 and anti-human-cytomegalovirus activity” (J Med Chem, 2005):

How the values were obtained:
Settings in all cases: Homo sapiens
CCRF-CEM [1] = assay: Effective concentration required to inhibit HIV-2 ROD in CEM cell culture; assay type: functional, cell-based
Summary of the method: (§1)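 CEM cells (4 × 10^5/mL) infected at ~100 CCID50/mL and mixed with compound dilutions. Giant cell formation scored microscopically at day 4. EC50 = concentration inhibiting virus-induced cytopathicity by 50%.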

MT4 [2] = assay: Cytostatic concentration required to inhibit MT-4 cell proliferation; assay type: functional
Summary of the method: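 Mock-infected MT-4 cells (3 × 10^5/mL) incubated with compound dilutions for 5 days. Viable cells counted by trypan blue exclusion. CC50 = concentration reducing viable MT-4 cell number by 50%.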

MT4 [3] = assay: Effective concentration required to inhibit HIV-2 ROD in MT-4 cell culture; assay type: functional, cell-based
Summary of the method: (§2)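 MT-4 cells (3 × 10^5/mL) infected at ~100 CCID50/mL and mixed with compound dilutions. Cytopathicity read by trypan blue exclusion at day 5. EC50 = concentration giving 50% protection against virus-induced loss of viability.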

CCRF-CEM [4] = assay: Effective concentration required to inhibit HIV-1 IIIB in CEM cell culture; assay type: functional, cell-based; summary of the method: as §1
MT4 [5] = assay: Effective concentration required to inhibit HIV-1 IIIB in MT-4 cell culture; assay type: functional, cell-based; summary of the method: as §2
HEL [6] = assay: Minimal cytotoxic concentration required to cause microscopically visible alteration of cell morphology in HEL Cells; assay type: functional
Summary of the method: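 Uninfected HEL cells exposed to compound. Minimum cytotoxic concentration is the lowest level giving a microscopically detectable change in cell morphology.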

HEL [7] = assay: Effective concentration required to inhibit HCMV AD-169 in HEL Cells; assay type: functional, cell-based
Summary of the method: (§3)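 Confluent HEL cells infected with HCMV at 100 PFU/well. After 1-2 h, residual virus removed and MEM with 2% inactivated FCS added, with compound in duplicate at 5-fold dilution steps. After 7 days at 37 °C in 5% CO2, cells fixed with ethanol and Giemsa-stained; plaques or CPE scored microscopically. IC50 interpolated graphically; mean of two independent experiments.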

HEL [8] = assay: Cytostatic concentration required to inhibit HEL cell proliferation; assay type: functional
Summary of the method: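 HEL fibroblasts seeded at 5 × 10^3 cells/well and grown 24 h, then given compound in duplicate. After 3 days at 37 °C in 5% CO2, cell number read on a Coulter counter. CC50 = concentration reducing cell growth by 50%.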

HEL [9] = assay: Effective concentration required to inhibit HCMV Davis in HEL Cells; assay type: functional, cell-based; summary of the method: as §3
CCRF-CEM [10] = assay: Cytostatic concentration required to inhibit CEM cell proliferation; assay type: functional
Summary of the method: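 CEM cells, mock-infected, grown with serial compound dilutions for 4 days. CC50 taken as the concentration that inhibits CEM cell proliferation by 50%.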

SMILES	EC50 (CCRF-CEM [1]) [µM]	EC50 (CCRF-CEM [4]) [µM]	EC50 (HEL [7]) [µM]	EC50 (HEL [9]) [µM]	CC50 (MT4 [2]) [µM]	EC50 (MT4 [3]) [µM]	EC50 (MT4 [5]) [µM]	MCC (HEL [6]) [µM]	CC50 (HEL [8]) [µM]	CC50 (CCRF-CEM [10]) [µM]
Cc1cn([C@@H]2O[C@H](CO[Si](C)(C)C(C)(C)C)C3(OS(=O)(=O)C=C3N)[C@H]2O[Si](C)(C)C(C)(C)C)c(=O)[nH]c1=O (some centres not stated)	> 10				12	> 10				
Cc1cn([C@@H]2O[C@H](CO[Si](C)(C)C(C)(C)C)[C@@]3(OS(=O)(=O)C=C3N)[C@H]2O[Si](C)(C)C(C)(C)C)c(=O)n(C)c1=O	> 250	0.04			230	> 250	0.06			
Cc1cn([C@@H]2O[C@@H]3COC(=O)[C@]3(OS(C)(=O)=O)[C@H]2O)c(=O)[nH]c1=O	> 50	> 50	179	164	≥ 250	> 250	> 50	≥ 400	36	160
Cc1cn([C@@H]2O[C@H](CO[Si](C)(C)C(C)(C)C)[C@@]3(OS(=O)(=O)C=C3NC(=O)C(=O)N3CCC3)[C@H]2O[Si](C)(C)C(C)(C)C)c(=O)n(C)c1=O	> 10	0.7	10	10	17.4	> 50	0.8	65	84.4	21.6
Cc1cn([C@@H]2O[C@H](CO[Si](C)(C)C(C)(C)C)[C@@]3(OS(=O)(=O)C=C3NC(=O)c3ccccc3)[C@H]2O[Si](C)(C)C(C)(C)C)c(=O)n(C)c1=O	> 5	> 5	1.3	1.2	4.9	> 5	> 5	≥ 3.2	9.7	4.91
CCOC(=O)CN1C(=O)CN(C(=O)NC2=CS(=O)(=O)O[C@@]23[C@@H](CO[Si](C)(C)C(C)(C)C)O[C@@H](n2cc(C)c(=O)n(C)c2=O)[C@@H]3O[Si](C)(C)C(C)(C)C)C1=O	> 2	0.24	0.29	0.32	1.43	> 2	0.88	≥ 3.2	2.5	1.42
Cc1cn([C@@H]2O[C@H](CO[Si](C)(C)C(C)(C)C)[C@@]3(OS(=O)(=O)C=C3NCC(=O)OCc3ccccc3)[C@H]2O[Si](C)(C)C(C)(C)C)c(=O)n(C)c1=O	> 250	6.7	> 400	> 400	> 250	> 250		≥ 400	> 200	> 250
Cc1cn([C@@H]2O[C@@H]3COC4(O)CS(=O)(=O)O[C@@]34[C@H]2O)c(=O)[nH]c1=O (some centres not stated)	> 100	> 100			> 100	> 100	> 100			> 100
Cc1cn([C@@H]2O[C@@H]3COC4(O)CS(=O)(=O)O[C@@]34[C@H]2O[Si](C)(C)C(C)(C)C)c(=O)[nH]c1=O (some centres not stated)	> 100	> 100			> 100	> 100	> 100			> 100
Cc1cn([C@@H]2O[C@H](CO[Si](C)(C)C(C)(C)C)[C@@]3(OS(=O)(=O)C=C3NC(=O)NC(=O)c3ccccc3)[C@H]2O[Si](C)(C)C(C)(C)C)c(=O)n(C)c1=O	> 2	> 2	1.2	0.8	3.33	> 10	> 2	≥ 80	≥ 200	2.29

Continued, in another order:

EC50 (CCRF-CEM [1]) [µM]	EC50 (CCRF-CEM [4]) [µM]	EC50 (HEL [7]) [µM]	EC50 (HEL [9]) [µM]	SMILES	CC50 (MT4 [2]) [µM]	EC50 (MT4 [3]) [µM]	EC50 (MT4 [5]) [µM]	MCC (HEL [6]) [µM]	CC50 (HEL [8]) [µM]	CC50 (CCRF-CEM [10]) [µM]
> 4	0.06	253	179	COC(=O)C(=O)NC1=CS(=O)(=O)O[C@@]12[C@@H](CO[Si](C)(C)C(C)(C)C)O[C@@H](n1cc(C)c(=O)n(C)c1=O)[C@@H]2O[Si](C)(C)C(C)(C)C	10.3	> 4	0.08	> 400	> 200	5.57
> 50	0.23	> 80	36	Cc1cn([C@@H]2O[C@H](CO[Si](C)(C)C(C)(C)C)[C@@]3(OS(=O)(=O)C=C3NC(=O)C(=O)O)[C@H]2O[Si](C)(C)C(C)(C)C)c(=O)n(C)c1=O	31.1	> 10	1.3	400	146	72.6
> 10	0.028	6.5	6.5	Cc1cn([C@@H]2O[C@H](CO[Si](C)(C)C(C)(C)C)[C@@]3(OS(=O)(=O)C=C3NC(=O)C(N)=O)[C@H]2O[Si](C)(C)C(C)(C)C)c(=O)n(C)c1=O	9.59	> 2	0.057	≥ 16	14.5	9.96
> 25	> 25	40	> 16	CC(=O)NC1=CS(=O)(=O)O[C@@]12[C@@H](CO[Si](C)(C)C(C)(C)C)O[C@@H](n1cc(C)c(=O)n(C)c1=O)[C@@H]2O[Si](C)(C)C(C)(C)C	10.7	> 5	> 5	≥ 80	> 200	25.7
> 20	> 20	≥ 20	25	COC(=O)NC1=CS(=O)(=O)O[C@@]12[C@@H](CO[Si](C)(C)C(C)(C)C)O[C@@H](n1cc(C)c(=O)n(C)c1=O)[C@@H]2O[Si](C)(C)C(C)(C)C	29.9	> 20	> 20	≥ 50	> 200	30.7
> 25	≥ 5	9	10	COC(=O)CC(=O)NC1=CS(=O)(=O)O[C@@]12[C@@H](CO[Si](C)(C)C(C)(C)C)O[C@@H](n1cc(C)c(=O)n(C)c1=O)[C@@H]2O[Si](C)(C)C(C)(C)C	11.9	> 5	19.5	400	29	29.7
> 0.8	> 0.8	> 20	> 4	C=C(C)C(=O)NC(=O)NC1=CS(=O)(=O)O[C@@]12[C@@H](CO[Si](C)(C)C(C)(C)C)O[C@@H](n1cc(C)c(=O)n(C)c1=O)[C@@H]2O[Si](C)(C)C(C)(C)C	1.19	> 0.8	> 0.8	20	1.2	1.2
> 125	0.6	> 400	> 400	COC(=O)CNC1=CS(=O)(=O)O[C@@]12[C@@H](CO[Si](C)(C)C(C)(C)C)O[C@@H](n1cc(C)c(=O)n(C)c1=O)[C@@H]2O[Si](C)(C)C(C)(C)C	105	> 125	1.61	≥ 400	160	96
> 2	> 2	2.3	1.8	CCOC(=O)NC(=O)NC1=CS(=O)(=O)O[C@@]12[C@@H](CO[Si](C)(C)C(C)(C)C)O[C@@H](n1cc(C)c(=O)n(C)c1=O)[C@@H]2O[Si](C)(C)C(C)(C)C		> 2	> 2	16	14	3
> 2	> 2	> 3.2	2	Cc1cn([C@@H]2O[C@H](CO[Si](C)(C)C(C)(C)C)[C@@]3(OS(=O)(=O)C=C3NC(N)=O)[C@H]2O[Si](C)(C)C(C)(C)C)c(=O)n(C)c1=O	3.7	> 2	> 2	16	11	4.36
> 2	> 2	> 3.2	> 3.2	CCOC(=O)CNC(=O)NC1=CS(=O)(=O)O[C@@]12[C@@H](CO[Si](C)(C)C(C)(C)C)O[C@@H](n1cc(C)c(=O)n(C)c1=O)[C@@H]2O[Si](C)(C)C(C)(C)C	3.78	> 2	> 2	16	13	5.02
> 2	> 2	1.8	2	CCNC(=O)NC1=CS(=O)(=O)O[C@@]12[C@@H](CO[Si](C)(C)C(C)(C)C)O[C@@H](n1cc(C)c(=O)n(C)c1=O)[C@@H]2O[Si](C)(C)C(C)(C)C		> 2	> 2	≥ 3.2	10	4.26
